What was measured:
Rattus norvegicus = organism: Rattus norvegicus; assay: Inhibition of human recombinant NR1/NR2A receptor expressed in rat cortical cells assessed as NMDA-evoked increase in intracellular calcium level at 15 uM; assay type: cell-based
In short: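 Fluo-4/AM Ca2+ fluorimetry on a plate reader, applied to cells expressing recombinant NR1/NR2A receptors. Inhibition (%) of the NMDA-evoked intracellular Ca2+ increase measured at 15 µM compound.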

Glutamate NMDA receptor [1] = assay: Inhibition of NMDA receptor in rat cortical cells assessed as NMDA-evoked increase in intracellular calcium level; assay type: cell-based
In short: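 Rat cortical cell culture loaded with Fluo-4/AM. Baseline and NMDA-evoked intracellular Ca2+ changes monitored by fluorimetry on a plate reader. Number of experiments (n) given per compound.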

Mus musculus [2] = assay: Analgesic activity against formalin-induced pain in mouse at 20 mg/kg, po; assay type: ADME, organism-based; parameters: dose 20 mg/kg, route oral; settings: in vivo
In short: (§1)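 Fasted male NMRI mice (20–25 g) dosed orally with test drug or vehicle (5% Tween 80) 15 min before 20 µl of 1% formalin injected sc into right hindpaw. Licking/biting time read by visual observation at 20–25 min post-formalin (late phase). Percent decrease versus daily vehicle group; Mann–Whitney U-test; ED50 from Boltzmann sigmoidal fit.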

Mus musculus [3] = assay: Analgesic activity against formalin-induced pain in po dosed mouse; assay type: ADME, organism-based; in short: as §1
[4] = biological target: Glutamate NMDA receptor (Rattus norvegicus) (UniProt P35439+Q00959+Q00960+Q00961+Q62645+Q8VHN2+Q9R1M7); assay: Inhibition of NMDA receptor in rat cortical cells assessed as NMDA-evoked increase in intracellular calcium level at 0.1 uM; assay type: cell-based
In short: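 Rat cortical cell culture loaded with Fluo-4/AM. Baseline and NMDA-evoked intracellular Ca2+ changes monitored by fluorimetry on a plate reader. Read-out is inhibition of the NMDA-evoked Ca2+ rise, with percent inhibition taken at 0.1 µM compound. Number of experiments (n) given per compound.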

Glutamate NMDA receptor [5] = assay: Displacement of [3H]Ro-256981 from NMDA receptor in rat forebrain membrane; assay type: cell membranes
In short: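 Binding assay on rat forebrain membrane using tritiated Ro-25,6981 as radioligand.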

IC50 (Glutamate NMDA receptor [1])	Activity (Mus musculus [2])	inhibition [4]	Ki (Glutamate NMDA receptor [5])	SMILES	inhibition (Rattus norvegicus)	ED50 (Mus musculus [3])
9.1 nM	Not Active			O=C(c1cc(=O)c2cc(O)ccc2[nH]1)N1CCC(Cc2ccc(Cl)cc2)CC1	-5.1%	
49.6 nM				O=C(c1cc(=O)c2cc(O)ccc2[nH]1)N1CCC(Oc2ccccc2)CC1	0.7%	8.5 mg/kg
				O=C(c1nc2ccc(O)cc2[nH]1)N1CCC(Cc2ccccc2)CC1	21%	
		4.5%		O=C(c1cc(=O)c2ccccc2[nH]1)N1CCC(Cc2ccccc2)CC1	1.1%	
21.7 nM				O=C(c1cc(=O)c2cc3[nH]c(=O)oc3cc2[nH]1)N1CCC(Cc2ccccc2)CC1	-2.1%	> 20 mg/kg
				C[C@H]([C@@H](O)c1ccc(O)cc1)N1CCC(Cc2ccccc2)CC1	-2.7%	
		27.9%		O=C(c1cc(=O)c2ccc(O)cc2[nH]1)N1CCC(Cc2ccccc2)CC1	9.1%	
				O=C(c1cc2ccc(O)cc2[nH]1)N1CCC(Cc2ccccc2)CC1	15.6%	
9.1 nM	Not Active			O=C(c1cc(=O)c2cc(O)ccc2[nH]1)N1CCC(Cc2ccccc2)CC1	8.9%	
8.7 nM				O=C(c1cc(=O)c2cc(O)ccc2[nH]1)N1CCC(Cc2ccc(F)cc2)CC1	-0.9%	9.5 mg/kg
25 nM				O=C(c1cc2cc(O)ccc2[nH]1)N1CCC(Cc2ccccc2)CC1	17.2%	
7.1 nM	Not Active			O=C(c1cc(=O)c2cc(O)ccc2[nH]1)N1CCC(Oc2ccc(Cl)cc2)CC1	5.1%	
11 nM				Cc1ccc(CC2CCN(C(=O)c3cc(=O)c4cc(O)ccc4[nH]3)CC2)cc1	-2.4%	10.6 mg/kg
		2.6%		CC(=O)Nc1ccc2[nH]c(C(=O)N3CCC(Cc4ccccc4)CC3)cc(=O)c2c1	12.4%	
6.2 nM			4.2 nM	Cc1ccc(OC2CCN(C(=O)c3cc(=O)c4cc(O)ccc4[nH]3)CC2)cc1	-3.5%	8.2 mg/kg
317 nM				O=C(c1nc(=O)c2cc(O)ccc2[nH]1)N1CCC(Cc2ccccc2)CC1	13.9%	

From ChEMBL document CHEMBL1146273, “Kynurenic acid amides as novel NR2B selective NMDA receptor antagonists” (Bioorg Med Chem Lett, 2007)
